From PubChem BioAssay
TRPC4 inh = TRPC4 (mouse) channel inhibition | actives 0.39% (n = 300,000) | B-score at 10 µM | HEK293 TRPC4beta/mu-opioid, DAMGO-evoked Fluo4 calcium flux; active compounds read low | Q9QUQ5 | AID 2247;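 active means B-score over 3 SD under the library average, no early fluorescence shift, positive overall ratio signal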
Target sequence (Q9QUQ5 whole entry, looked up): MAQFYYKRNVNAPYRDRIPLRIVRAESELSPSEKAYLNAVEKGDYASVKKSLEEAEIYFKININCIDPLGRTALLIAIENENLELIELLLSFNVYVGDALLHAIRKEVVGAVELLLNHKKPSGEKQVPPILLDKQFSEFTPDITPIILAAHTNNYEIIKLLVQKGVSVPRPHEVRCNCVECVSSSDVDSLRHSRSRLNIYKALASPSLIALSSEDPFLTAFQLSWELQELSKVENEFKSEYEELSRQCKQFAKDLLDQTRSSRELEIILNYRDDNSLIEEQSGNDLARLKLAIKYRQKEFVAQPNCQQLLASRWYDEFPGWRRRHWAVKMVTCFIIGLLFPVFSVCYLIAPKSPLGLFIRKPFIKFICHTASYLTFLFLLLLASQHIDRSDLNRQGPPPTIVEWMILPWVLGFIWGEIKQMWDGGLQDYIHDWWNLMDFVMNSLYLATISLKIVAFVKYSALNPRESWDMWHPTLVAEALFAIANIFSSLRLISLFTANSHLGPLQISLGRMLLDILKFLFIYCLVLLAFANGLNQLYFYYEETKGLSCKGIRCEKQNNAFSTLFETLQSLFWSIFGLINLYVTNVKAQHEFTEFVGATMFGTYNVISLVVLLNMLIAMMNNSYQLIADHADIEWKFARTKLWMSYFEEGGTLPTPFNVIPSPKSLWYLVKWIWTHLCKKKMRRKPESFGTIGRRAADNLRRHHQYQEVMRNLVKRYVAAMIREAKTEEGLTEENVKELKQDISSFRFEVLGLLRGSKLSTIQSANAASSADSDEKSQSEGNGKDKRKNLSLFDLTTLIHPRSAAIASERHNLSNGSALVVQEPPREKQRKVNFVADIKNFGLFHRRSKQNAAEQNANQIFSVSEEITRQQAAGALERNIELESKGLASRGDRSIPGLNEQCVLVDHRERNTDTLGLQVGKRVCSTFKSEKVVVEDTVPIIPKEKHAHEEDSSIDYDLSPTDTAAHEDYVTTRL
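material = TRPC4beta/mu-opioid receptor HEK293 cell line | probe or stimulus = sequential submaximal and maximal DAMGO stimulation | compound dosing = one concentration per compound | measured by = Fluo4 Ca2+ flux fluorescence | evaluation = integrated fluorescence ratio relative to baseline, converted to per-well B score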
TRPC6 inh = inhibitors of mouse TRPC6 channel | actives 1.1% (n = 310,000) | B-score at 10 µM | Q61143 | HEK293-TRPC6, membrane potential dye, ACh-evoked depolarization; active compounds read low;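 active means B-score under library mean minus 3 SD, initial fluorescence not abnormally high, positive integrated signal ratio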;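 further: B-score derived from integrated fluorescence ratio over the kinetic read; more negative B-score means stronger inhibition of depolarization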
TRPC4 agonist = activators of mouse TRPC4 channel | Q9QUQ5 | HEK293 TRPC4beta/mu-opioid, Fluo4 calcium fluorescence; active compounds read high | B-score at 10 µM | actives 0.49% (n = 310,000) | AID 2237;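 active means B-score above 5 SD of library B-scores, and initial fluorescence ratio not above library mean plus 5 SD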;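 further: positive B-score marks a calcium rise read as TRPC4 activation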
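Material: HEK293 stable line with TRPC4beta plus mu-opioid receptor; technique: Fluo4 calcium-sensitive dye fluorescence, kinetic, 1 Hz baseline; timing: Fluo4 dye loading 45 min at room temperature, 110 s recording; controls: assay buffer as low control, maximal DAMGO as high control; read-out: integrated baseline-normalised fluorescence ratio, converted to per-well B score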
TRPC6 activator = activators of mouse TRPC6 channel; HEK293-TRPC6 membrane potential dye fluorescence; active compounds read high; B-score at 10 µM; actives 0.13% (n = 310,000); Q61143; AID 2550;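 active means B-score of the integrated fluorescence ratio above library mean plus 3 SD, and starting fluorescence ratio within library mean plus 5 SD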;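 further: higher score means more depolarization so channel activation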
TRPC4 PAM = TRPC4 (mouse) allosteric potentiation; B-score at 10 µM; actives 0.42% (n = 310,000); HEK293 TRPC4beta/mu-opioid, DAMGO EC20, Fluo-4 Ca2+ flux; active compounds read high; AID 2227;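 active means B-score of calcium response area above 5 SD of library B-scores, with initial fluorescence ratio within 5 SD of library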;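 further: B-score of integrated fluorescence ratio over time as area under calcium response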
TRPC4 spec 2 = second check of whether TRPC6 inhibitors also affect mouse TRPC4; shares compounds with TRPC6 inh; HEK293 TRPC4/MOR, membrane potential dye fluorescence; channel activated by saturating DAMGO dose; inhibition, % at 10 µM; actives 42% (n = 920);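 active means compounds whose fluorescence signal differed from control wells by over 3 SD, either direction, in both duplicate plates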
TRPC4 spec = tests whether TRPC6 inhibitors also affect mouse TRPC4. shares compounds with TRPC6 inh. HEK293 TRPC4/mu-opioid, membrane potential fluorescence. activity change, negative = inhibition, % at 10 µM. actives 61% (n = 920);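 active means rise or fall in signal beyond 3 SD of buffer-only wells in both replicate plates, either sign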;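 further: integrated kinetic ratio of fluorescence range over baseline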
HEK293 MPD ctr 2-1 = second counter-screen for TRPC6 inhibitors: parental HEK293 cells. AID 2779. shares compounds with TRPC6 inh. parental HEK293 membrane potential dye fluorescence; maximal acetylcholine challenge after compound addition. actives 31% (n = 920). signal change vs control, % at 10 µM;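 active means membrane potential signal moving either way by over 3 SD of the maximum-effect control, in both duplicate plates, meaning non-specific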
HEK293 MPD ctr-1 = checks TRPC6 inhibitor effects in parental HEK293 cells | shares compounds with TRPC6 inh | parental HEK293 membrane potential dye fluorescence | membrane potential signal change, % at 10 µM | actives 60% (n = 920);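 active means membrane potential signal shifting up or down by more than 3 SD of buffer-only wells, on both duplicate plates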
HEK293 MPD ctr-2 = parental HEK293 nonspecific activity of TRPC6 modulators; membrane potential dye fluorescence; actives 51% (n = 2,400); membrane potential signal change, % at 10 µM; shares compounds with TRPC6 inh; AID 488924;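 active means membrane potential signal moves up or down beyond 5 SD from buffer-only wells, on both duplicate plates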
HEK293 MPD ctr 2-2 = second check of TRPC6 modulator effects in parental HEK293 cells; shares compounds with TRPC6 inh; membrane potential dye fluorescence; after compound, maximal acetylcholine stimulation; inhibition, % at 10 µM; actives 14% (n = 2,400); AID 488926;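 active means membrane potential signal drops by more than 5 SD from the mean control signal, in both duplicate plates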;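 further: plate controls were acetylcholine ECmax control wells for no effect and buffer only wells for full effect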
TRPC4 ctr mod = mouse TRPC4 off-target activity of TRPC6 modulators. AID 488927. shares compounds with TRPC6 inh. HEK293 TRPC4/mu-opioid, membrane potential fluorescence. percent change from control (negative = decrease, positive = increase), % at 10 µM. actives 69% (n = 2,400);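 active means membrane potential signal moved up or down beyond 5 SD of buffer control wells, in both duplicate plates, actives on both sides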;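 further: plate controls were assay buffer wells for no effect and DAMGO maximal-effect wells for full effect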
TRPC4/MOR inh 2 = second check of whether TRPC6 modulators also affect mouse TRPC4. shares compounds with TRPC6 inh. HEK293 TRPC4/mu-opioid, membrane potential dye fluorescence; stimulated with maximal-effect DAMGO. inhibition, % at 10 µM. actives 55% (n = 2,400);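 active means drop in membrane potential signal beyond 5 SD of the control wells in both duplicate plates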;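 further: TRPC4 counter screen for TRPC6 hits run under conditions tuned for TRPC6 not TRPC4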
TRPC6 block conf = mouse TRPC6 inhibitor confirmation; HEK293-TRPC6, membrane potential dye, ACh-evoked depolarization; AID 488960; shares compounds with TRPC6 inh; actives 43% (n = 3,300); inhibition, % at 10 µM;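 active means fluorescence ratio falls more than 5 SD below the full-stimulation control mean, in both duplicate runs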;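 further: integrated fluorescence ratio of peak minus minimum over baseline after agonist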
TRPC6 act confirm = confirmation of mouse TRPC6 activators. shares compounds with TRPC6 inh. HEK293-TRPC6 membrane potential dye fluorescence, FDSS. activation, % at 10 µM. actives 11% (n = 2,800);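 active means ratio signal rise beyond 5 SD above unstimulated control wells' mean, seen in both duplicate runs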;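 further: plate controls were buffer EC0 wells for no effect and acetylcholine ECmax response for full effect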
Active calls of the source: *; i = inactive; . = no result shown. In the library only some 2.3% were active in any assay of this set; here they are far more common.

SMILES	TRPC4 inh	TRPC6 inh	TRPC4 agonist	TRPC6 activator	TRPC4 PAM	HEK293 MPD ctr-2	HEK293 MPD ctr 2-2	TRPC4 ctr mod	TRPC4/MOR inh 2	TRPC6 block conf	TRPC6 act confirm	others
O=C(CSc1ccc2c(c1)OCCO2)NCCc1ccc(Cl)cc1Cl	i	-5.4*	i	i	i	350%*	i	16%*	i	i	i
CC(Oc1ccc2c3c(c(=O)oc2c1)CCC3)C(=O)NC1CCN(Cc2ccccc2)CC1 (centres undefined)	i	-6.3*	i	i	i	i	i	-14%*	74%*	58%*	i
O=C(NCCN1CCCCC1)c1cc(Cl)ccc1Cl	i	i	i	i	i	.	.	.	.	.	.
NCCNc1ccc(C(=O)N2c3ccccc3Sc3ccccc32)cc1[N+](=O)[O-]	i	-6.2*	i	i	i	i	i	-10%*	60%*	54%*	i
CN1CCN(c2ccc(NC(=O)CSc3nnnn3-c3ccccc3Cl)cc2)CC1	i	i	i	i	i	.	.	.	.	.	.
CCOc1c(Cl)cc(CNC(C)(C)CC(C)(C)C)cc1OC	i	-5.1*	i	i	i	176%*	86%*	36%*	75%*	63%*	.
COC(=O)C1CC(=O)N(Cc2ccccc2)C1 (centres undefined)	i	i	i	i	i	.	.	.	.	.	.
O=[N+]([O-])c1cc(C(F)(F)F)ccc1NC1CCN(Cc2ccccc2)CC1	i	i	i	i	i	.	.	.	.	.	.
C=CCOc1cccc(C(=O)/C=C2/C(=O)Nc3ccccc32)c1	i	i	i	i	i	.	.	.	.	.	.
Cc1cc(C(C)(C)C)oc1C(=O)OCC(=O)NC1CCCCC1	i	-5.3*	i	i	i	i	i	26%*	i	53%*	.
NCCNc1cc(N2CCCC2)ccc1[N+](=O)[O-]	i	-6.3*	i	i	i	-164%*	i	-31%*	70%*	58%*	i
Brc1cccc(-c2cnc3n2CCCCC3)c1	i	-5.4*	i	i	i	136%*	i	24%*	48%*	54%*	.
O=C(CNC(=O)c1cccs1)NCC(=O)OCc1ccc(F)cc1	i	i	i	i	i	.	.	.	.	.	.
